Laboratory results published in ChEMBL document CHEMBL4823301, “Synthesis of acyclic nucleoside phosphonates targeting flavin-dependent thymidylate synthase in Mycobacterium tuberculosis” (Bioorg Med Chem, 2021).
Calls of active or inactive are those of the source. The rule behind the calls is not given here.

Tests used:
[1] = target: T1, Flavin-dependent thymidylate synthase (Mycobacterium tuberculosis) (UniProt P9WG57); assay: Inhibition of Mycobacterium tuberculosis H37Rv ThyX expressed in Escherichia coli BL21(DE3) using 100 uM dUMP as substrate in presence of FAD cofactor at 200 uM incubated for 10 mins prior to the injection of NADPH and measured upto 20 mins by NADPH oxidase based spectrophotometric analysis relative to control; conditions: time 30.0 min
T1 sequence (whole entry): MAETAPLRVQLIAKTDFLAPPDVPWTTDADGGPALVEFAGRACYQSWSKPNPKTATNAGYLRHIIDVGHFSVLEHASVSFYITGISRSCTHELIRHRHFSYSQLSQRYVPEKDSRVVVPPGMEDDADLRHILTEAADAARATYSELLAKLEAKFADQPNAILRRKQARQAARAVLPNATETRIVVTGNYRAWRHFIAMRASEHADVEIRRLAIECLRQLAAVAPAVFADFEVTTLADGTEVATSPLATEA
Summary of the method: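 Mtb ThyX from E. coli BL21(DE3)/pLysS carrying pET24d, purified and stored at −20 °C, with a FAD:ThyX ratio of 1:3. Compound was preincubated 10 min at 25 °C. Injected NADPH started the reaction, and A340 fall was read up to 20 min. Duplicates; % inhibition = (1−Vi/Vo)×100 from initial rates.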

[2] = target: T1, Flavin-dependent thymidylate synthase (Mycobacterium tuberculosis); assay: Inhibition of Mycobacterium tuberculosis H37Rv ThyX expressed in Escherichia coli BL21(DE3) using 10 uM dUMP as substrate in presence of FAD cofactor at 200 uM incubated for 10 mins prior to the injection of NADPH and measured upto 20 mins by NADPH oxidase based spectrophotometric analysis; conditions: time 30.0 min
[3] = target: T1, Flavin-dependent thymidylate synthase (Mycobacterium tuberculosis); assay: Inhibition of Mycobacterium tuberculosis H37Rv ThyX expressed in Escherichia coli BL21(DE3) using 100 uM dUMP as substrate in absence of FAD cofactor at 200 uM incubated for 10 mins prior to the injection of NADPH and measured upto 20 mins by NADPH oxidase based spectrophotometric analysis; conditions: time 30.0 min
[4] = Inhibition of flavin-dependent thymidylate synthetase (unknown origin); set-up: species or system Bacteria

Structure (SMILES) | inhibition [1] | inhibition [2] | inhibition [3] | Ki [4]
CCCCCCCC(=O)NCC#Cc1cn(CC=CCP(=O)(O)O)c(=O)[nH]c1=O | 0% | inactive | inactive | 
COc1ccc2c(=O)[nH]c(=O)n(CC=CCP(=O)(O)O)c2c1 | 26.4% | inactive | inactive | 
O=C(Cc1ccccc1)NCC#Cc1ccc2c(=O)[nH]c(=O)n(CC=CCP(=O)(O)O)c2c1 | 14.7% | inactive | inactive | 
CCCCCCCC(=O)NCC#Cc1ccc2c(=O)[nH]c(=O)n(CC=CCP(=O)(O)O)c2c1 | 14.9% | inactive | inactive | 
CCCCCCNC(=O)NCC#Cc1cn(CC=CCP(=O)(O)O)c(=O)[nH]c1=O | 0% | inactive | inactive | 
O=C(Cc1ccccc1)NCC#Cc1ccc2c(c1)c(=O)[nH]c(=O)n2CC=CCP(=O)(O)O | 0% | inactive | inactive | 
Cc1ccc2c(c1)c(=O)[nH]c(=O)n2CC=CCP(=O)(O)O | 26.2% | inactive | inactive | 
CCCCCCNC(=O)NCC#Cc1ccc2c(c1)c(=O)[nH]c(=O)n2CC=CCP(=O)(O)O | 14.9% | inactive | inactive | 
CCCCCCCC(=O)NCC#Cc1ccc2c(c1)c(=O)[nH]c(=O)n2CC=CCP(=O)(O)O | 0% | inactive | inactive | 
O=c1[nH]c(=O)n(CC=CCP(=O)(O)O)cc1Cc1ccccc1 | 23.7% | inactive | inactive | 
O=c1[nH]c(=O)n(CC=CCP(=O)(O)O)c2ccccc12 | 15.8% | inactive | inactive | 
CCCCCCNC(=O)NCC#Cc1ccc2c(=O)[nH]c(=O)n(CC=CCP(=O)(O)O)c2c1 | 31.8% | inactive | inactive | 
O=C1c2ccccc2C(=O)C(c2ccco2)C1O (configuration not stated) |  |  |  | 28 nM
